According to ChEMBL document CHEMBL2434922, “Microwave assisted synthesis of dihydrobenzo[4,5]imidazo[1,2-a]pyrimidin-4-ones; synthesis, in vitro antimicrobial and anticancer activities of novel coumarin substituted dihydrobenzo[4,5]imidazo[1,2-a]pyrimidin-4-ones” (2013):
Converted amounts (≈) assume the structure as drawn.

Experiments:
Format in all cases: functional
[1] = Cytotoxicity against mouse Daltons ascitic lymphoma cells assessed as dead cells at 100 ug/ml after 3 hrs by trypan blue exclusion assay relative to control
Summary of the method: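 DAL cells (0.2 mL, 10⁶ cells/mL) mixed with ice-cold PBS pH 7.4 and compound (100 µg/mL), held at 37 °C under 5% CO₂ for 3 h. Aliquot then stained with 0.4% trypan blue in normal saline for 5–15 min at room temperature. Live and dead cells counted in a Neubauer chamber; % dead = dead/(dead+live) × 100.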

Penicillium chrysogenum = assay: Antifungal activity against Penicillium chrysogenum assessed as growth inhibition after 48 to 72 hrs by broth microdilution method
Fusarium oxysporum = assay: Antifungal activity against Fusarium oxysporum assessed as growth inhibition after 48 to 72 hrs by broth microdilution method
Aspergillus flavus = assay: Antifungal activity against Aspergillus flavus assessed as growth inhibition after 48 to 72 hrs by broth microdilution method
Aspergillus fumigatus = assay: Antifungal activity against Aspergillus fumigatus assessed as growth inhibition after 48 to 72 hrs by broth microdilution method
Aspergillus niger = assay: Antifungal activity against Aspergillus niger assessed as growth inhibition after 48 to 72 hrs by broth microdilution method
Candida albicans = assay: Antifungal activity against Candida albicans assessed as growth inhibition after 48 to 72 hrs by broth microdilution method
Pseudomonas aeruginosa = assay: Antibacterial activity against Pseudomonas aeruginosa assessed as growth inhibition after 18 hrs by broth microdilution method
Klebsiella pneumoniae = assay: Antibacterial activity against Klebsiella pneumoniae assessed as growth inhibition after 18 hrs by broth microdilution method
Escherichia coli = assay: Antibacterial activity against Escherichia coli assessed as growth inhibition after 18 hrs by broth microdilution method
Streptococcus mutans = assay: Antibacterial activity against Streptococcus mutans assessed as growth inhibition after 18 hrs by broth microdilution method
Enterococcus faecalis = assay: Antibacterial activity against Enterococcus faecalis assessed as growth inhibition after 18 hrs by broth microdilution method
Staphylococcus aureus = assay: Antibacterial activity against Staphylococcus aureus assessed as growth inhibition after 18 hrs by broth microdilution method

Question: Which results are given for `O=c1cc(-c2cccc(F)c2)nc2[nH]c3ccccc3n12`?
Answer: mortality at 100 µg/mL [1]: 54%; MIC (Penicillium chrysogenum): 0.2 µg/mL (≈ 0.716 µM); MIC (Fusarium oxysporum): 0.4 µg/mL (≈ 1.43 µM); MIC (Aspergillus flavus): 0.8 µg/mL (≈ 2.86 µM); MIC (Aspergillus fumigatus): 0.8 µg/mL (≈ 2.86 µM); MIC (Aspergillus niger): 12.5 µg/mL (≈ 44.8 µM); MIC (Candida albicans): 1.6 µg/mL (≈ 5.73 µM); MIC (Pseudomonas aeruginosa): 25 µg/mL (≈ 89.5 µM); MIC (Klebsiella pneumoniae): 100 µg/mL (≈ 358 µM); MIC (Escherichia coli): 100 µg/mL (≈ 358 µM); MIC (Streptococcus mutans): 12.5 µg/mL (≈ 44.8 µM); MIC (Enterococcus faecalis): 0.2 µg/mL (≈ 0.716 µM); MIC (Staphylococcus aureus): 100 µg/mL (≈ 358 µM)

Question: Which results are given for `COc1ccc(-c2cc(=O)n3c(n2)[nH]c2ccccc23)cc1`?
Answer: mortality at 100 µg/mL [1]: 64%; MIC (Penicillium chrysogenum): 0.4 µg/mL (≈ 1.37 µM); MIC (Fusarium oxysporum): 0.2 µg/mL (≈ 0.687 µM); MIC (Aspergillus flavus): 0.8 µg/mL (≈ 2.75 µM); MIC (Aspergillus fumigatus): 1.6 µg/mL (≈ 5.49 µM); MIC (Aspergillus niger): 25 µg/mL (≈ 85.8 µM); MIC (Candida albicans): 6.25 µg/mL (≈ 21.5 µM); MIC (Pseudomonas aeruginosa): 100 µg/mL (≈ 343 µM); MIC (Klebsiella pneumoniae): 100 µg/mL (≈ 343 µM); MIC (Escherichia coli): 100 µg/mL (≈ 343 µM); MIC (Streptococcus mutans): 100 µg/mL (≈ 343 µM); MIC (Enterococcus faecalis): 0.2 µg/mL (≈ 0.687 µM); MIC (Staphylococcus aureus): 100 µg/mL (≈ 343 µM)

Question: For `Oc1cc(-c2ccccc2)nc2nc3ccccc3n12`, which mortality at 100 µg/mL [1] is on record?
Answer: The mortality at 100 µg/mL was 58%.

Question: What about the MIC (Penicillium chrysogenum) of the same compound?
Answer: The MIC was 0.2 µg/mL (≈ 0.765 µM).

Question: What about the MIC (Fusarium oxysporum) of the same compound?
Answer: Its MIC is 0.2 µg/mL (≈ 0.765 µM).

Question: What about the MIC (Aspergillus flavus) of the same compound?
Answer: The MIC was 0.8 µg/mL (≈ 3.06 µM).

Question: And the MIC (Aspergillus fumigatus)?
Answer: Its MIC is 0.8 µg/mL (≈ 3.06 µM).

Question: And the MIC (Aspergillus niger)?
Answer: Its MIC is 6.25 µg/mL (≈ 23.9 µM).

Question: What about the MIC (Candida albicans) of the same compound?
Answer: Its MIC is 1.6 µg/mL (≈ 6.12 µM).

Question: What about the MIC (Pseudomonas aeruginosa) of the same compound?
Answer: The MIC was 100 µg/mL (≈ 383 µM).

Question: What about the MIC (Klebsiella pneumoniae) of the same compound?
Answer: Its MIC is 100 µg/mL (≈ 383 µM).

Question: And the MIC (Escherichia coli)?
Answer: The MIC was 100 µg/mL (≈ 383 µM).

Question: And the MIC (Streptococcus mutans)?
Answer: Its MIC is 100 µg/mL (≈ 383 µM).

Question: And the MIC (Enterococcus faecalis)?
Answer: Its MIC is 0.2 µg/mL (≈ 0.765 µM).

Question: And the MIC (Staphylococcus aureus)?
Answer: Its MIC is 100 µg/mL (≈ 383 µM).

Question: With `O=c1cc(Cn2c3ccccc3n3c(=O)cc(C(F)(F)F)nc23)c2cc(F)ccc2o1` as the compound, how does the mortality at 100 µg/mL [1] read?
Answer: The mortality at 100 µg/mL was 79%.

Question: And the MIC (Penicillium chrysogenum)?
Answer: The MIC was 0.2 µg/mL (≈ 0.466 µM).

Question: And the MIC (Fusarium oxysporum)?
Answer: Its MIC is 0.2 µg/mL (≈ 0.466 µM).

Question: What about the MIC (Aspergillus flavus) of the same compound?
Answer: The MIC was 1.6 µg/mL (≈ 3.73 µM).

Question: What about the MIC (Aspergillus fumigatus) of the same compound?
Answer: The MIC was 1.6 µg/mL (≈ 3.73 µM).

Question: What about the MIC (Aspergillus niger) of the same compound?
Answer: Its MIC is 25 µg/mL (≈ 58.2 µM).

Question: What about the MIC (Candida albicans) of the same compound?
Answer: Its MIC is 50 µg/mL (≈ 116 µM).

Question: And the MIC (Pseudomonas aeruginosa)?
Answer: The MIC was 100 µg/mL (≈ 233 µM).

Question: What about the MIC (Klebsiella pneumoniae) of the same compound?
Answer: The MIC was 100 µg/mL (≈ 233 µM).

Question: And the MIC (Escherichia coli)?
Answer: Its MIC is 100 µg/mL (≈ 233 µM).

Question: And the MIC (Streptococcus mutans)?
Answer: The MIC was 12.5 µg/mL (≈ 29.1 µM).

Question: And the MIC (Enterococcus faecalis)?
Answer: The MIC was 0.8 µg/mL (≈ 1.86 µM).

Question: And the MIC (Staphylococcus aureus)?
Answer: Its MIC is 100 µg/mL (≈ 233 µM).

Question: Which results are given for `CC(C)c1cc(=O)n2c3ccccc3n(Cc3cc(=O)oc4ccc(Br)cc34)c2n1`?
Answer: mortality at 100 µg/mL [1]: 47%; MIC (Penicillium chrysogenum): 0.2 µg/mL (≈ 0.431 µM); MIC (Fusarium oxysporum): 0.2 µg/mL (≈ 0.431 µM); MIC (Aspergillus flavus): 0.8 µg/mL (≈ 1.72 µM); MIC (Aspergillus fumigatus): 0.8 µg/mL (≈ 1.72 µM); MIC (Aspergillus niger): 25 µg/mL (≈ 53.8 µM); MIC (Candida albicans): 50 µg/mL (≈ 108 µM); MIC (Pseudomonas aeruginosa): > 100 µg/mL; MIC (Klebsiella pneumoniae): > 100 µg/mL; MIC (Escherichia coli): 100 µg/mL (≈ 215 µM); MIC (Streptococcus mutans): > 100 µg/mL; MIC (Enterococcus faecalis): 0.8 µg/mL (≈ 1.72 µM); MIC (Staphylococcus aureus): > 100 µg/mL

Question: With `O=C(O)c1cn(C2CC2)c2cc(N3CCNCC3)c(F)cc2c1=O` [CIPROFLOXACIN] as the compound, how does the MIC (Klebsiella pneumoniae) read?
Answer: The MIC was 1 µg/mL (≈ 3.02 µM).

Question: And the MIC (Streptococcus mutans)?
Answer: Its MIC is 2 µg/mL (≈ 6.04 µM).

Question: And the MIC (Enterococcus faecalis)?
Answer: The MIC was 2 µg/mL (≈ 6.04 µM).

Question: And the MIC (Staphylococcus aureus)?
Answer: The MIC was 2 µg/mL (≈ 6.04 µM).

Question: For `Cc1ccc2oc(=O)cc(Cn3c4ccccc4n4c(=O)cc(C(F)(F)F)nc34)c2c1`, which mortality at 100 µg/mL [1] is on record?
Answer: Its mortality at 100 µg/mL is 69%.

Question: And the MIC (Penicillium chrysogenum)?
Answer: The MIC was 0.2 µg/mL (≈ 0.47 µM).

Question: And the MIC (Fusarium oxysporum)?
Answer: The MIC was 0.2 µg/mL (≈ 0.47 µM).

Question: And the MIC (Aspergillus flavus)?
Answer: The MIC was 12.5 µg/mL (≈ 29.4 µM).

Question: And the MIC (Aspergillus fumigatus)?
Answer: Its MIC is 25 µg/mL (≈ 58.8 µM).

Question: And the MIC (Aspergillus niger)?
Answer: The MIC was 12.5 µg/mL (≈ 29.4 µM).

Question: And the MIC (Candida albicans)?
Answer: Its MIC is 50 µg/mL (≈ 118 µM).

Question: What about the MIC (Pseudomonas aeruginosa) of the same compound?
Answer: Its MIC is > 100 µg/mL.

Question: And the MIC (Klebsiella pneumoniae)?
Answer: Its MIC is 100 µg/mL (≈ 235 µM).

Question: And the MIC (Escherichia coli)?
Answer: Its MIC is 100 µg/mL (≈ 235 µM).

Question: And the MIC (Streptococcus mutans)?
Answer: The MIC was 12.5 µg/mL (≈ 29.4 µM).

Question: And the MIC (Enterococcus faecalis)?
Answer: Its MIC is 0.4 µg/mL (≈ 0.94 µM).

Question: And the MIC (Staphylococcus aureus)?
Answer: Its MIC is 100 µg/mL (≈ 235 µM).

Question: Which mortality at 100 µg/mL [1] does the source give for `O=c1cc(-c2cccc(Cl)c2)nc2[nH]c3ccccc3n12` here?
Answer: Its mortality at 100 µg/mL is 71%.

Question: And the MIC (Penicillium chrysogenum)?
Answer: Its MIC is 0.4 µg/mL (≈ 1.35 µM).

Question: What about the MIC (Fusarium oxysporum) of the same compound?
Answer: The MIC was 0.2 µg/mL (≈ 0.676 µM).

Question: And the MIC (Aspergillus flavus)?
Answer: Its MIC is 0.2 µg/mL (≈ 0.676 µM).

Question: What about the MIC (Aspergillus fumigatus) of the same compound?
Answer: The MIC was 0.2 µg/mL (≈ 0.676 µM).

Question: What about the MIC (Aspergillus niger) of the same compound?
Answer: The MIC was 25 µg/mL (≈ 84.5 µM).

Question: What about the MIC (Candida albicans) of the same compound?
Answer: Its MIC is 1.6 µg/mL (≈ 5.41 µM).

Question: And the MIC (Pseudomonas aeruginosa)?
Answer: Its MIC is 100 µg/mL (≈ 338 µM).

Question: What about the MIC (Klebsiella pneumoniae) of the same compound?
Answer: The MIC was 100 µg/mL (≈ 338 µM).

Question: What about the MIC (Escherichia coli) of the same compound?
Answer: The MIC was 100 µg/mL (≈ 338 µM).

Question: And the MIC (Streptococcus mutans)?
Answer: Its MIC is 25 µg/mL (≈ 84.5 µM).

Question: What about the MIC (Enterococcus faecalis) of the same compound?
Answer: The MIC was 0.2 µg/mL (≈ 0.676 µM).

Question: What about the MIC (Staphylococcus aureus) of the same compound?
Answer: Its MIC is 100 µg/mL (≈ 338 µM).

Question: With `O=c1cc(-c2ccc(F)cc2)nc2[nH]c3ccccc3n12` as the compound, how does the mortality at 100 µg/mL [1] read?
Answer: Its mortality at 100 µg/mL is 83%.

Question: And the MIC (Penicillium chrysogenum)?
Answer: The MIC was 0.4 µg/mL (≈ 1.43 µM).

Question: What about the MIC (Fusarium oxysporum) of the same compound?
Answer: Its MIC is 0.4 µg/mL (≈ 1.43 µM).

Question: What about the MIC (Aspergillus flavus) of the same compound?
Answer: The MIC was 0.2 µg/mL (≈ 0.716 µM).

Question: And the MIC (Aspergillus fumigatus)?
Answer: The MIC was 0.2 µg/mL (≈ 0.716 µM).

Question: What about the MIC (Aspergillus niger) of the same compound?
Answer: Its MIC is 1.6 µg/mL (≈ 5.73 µM).

Question: And the MIC (Candida albicans)?
Answer: The MIC was 1.6 µg/mL (≈ 5.73 µM).

Question: And the MIC (Pseudomonas aeruginosa)?
Answer: Its MIC is 100 µg/mL (≈ 358 µM).

Question: What about the MIC (Klebsiella pneumoniae) of the same compound?
Answer: The MIC was 100 µg/mL (≈ 358 µM).

Question: And the MIC (Escherichia coli)?
Answer: Its MIC is 100 µg/mL (≈ 358 µM).

Question: And the MIC (Streptococcus mutans)?
Answer: The MIC was 12.5 µg/mL (≈ 44.8 µM).

Question: What about the MIC (Enterococcus faecalis) of the same compound?
Answer: The MIC was 0.2 µg/mL (≈ 0.716 µM).

Question: What about the MIC (Staphylococcus aureus) of the same compound?
Answer: Its MIC is 100 µg/mL (≈ 358 µM).
